A selection: hits, their analogues and other compounds. The true share with any hit is near 11%.
D1 allo mod: D1 CRE-luciferase signal change, two-sided – cell-based, HEK293 D1, dopamine EC30, D1 allosteric modulator project, primary screen. hit rate 5.9% among 58,000. D(1A) dopamine receptor (Homo sapiens), P21728. dopamine EC30 potentiation; actives deviate in either direction. B-score at 10 µM. AID 641, 2007;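 active means luminescence count or its row- and column-corrected plate score outside the 99.7% band of the plate's sample wells, on either side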
M1 antagonist: antagonists of rat M1 muscarinic receptor; B-score at 10 µM; CHO-M1 cells, Fluo-4 calcium, ACh EC80 antagonist mode; stronger effect = lower value; hit rate 3.4% among 64,000;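 active means calcium fluorescence response, raw or row-and-column corrected B-score, differing from the plate sample mean either way at a set confidence level, mostly lower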
Target sequence (P08482 whole entry, looked up): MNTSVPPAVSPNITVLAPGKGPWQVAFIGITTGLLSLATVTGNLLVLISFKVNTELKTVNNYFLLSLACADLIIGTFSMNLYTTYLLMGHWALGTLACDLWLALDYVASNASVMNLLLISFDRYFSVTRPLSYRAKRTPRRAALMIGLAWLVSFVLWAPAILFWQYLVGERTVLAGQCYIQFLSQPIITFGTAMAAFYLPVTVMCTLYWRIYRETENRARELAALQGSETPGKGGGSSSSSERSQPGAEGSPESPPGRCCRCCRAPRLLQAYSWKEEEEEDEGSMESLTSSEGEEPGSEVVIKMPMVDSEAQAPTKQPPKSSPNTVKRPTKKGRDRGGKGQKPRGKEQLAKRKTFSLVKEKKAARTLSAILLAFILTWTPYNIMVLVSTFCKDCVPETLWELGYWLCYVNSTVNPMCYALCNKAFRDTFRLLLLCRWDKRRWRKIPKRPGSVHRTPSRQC
S1P1 ag-PAM: S1P1 agonists and agonism potentiators, primary screen, cell-based, primary and confirmation screens, CRE-bla reporter; Sphingosine 1-phosphate receptor 1 (Homo sapiens), P21453; S1P1 CRE-bla cells, forskolin, beta-lactamase FRET, potentiator mode; S1P1 agonist co-added at EC20, 2 nM; 100% = saturating reference agonist, 0% = basal; activation, % at 9.5 µM; hit rate 0.57% among 56,000; AID 449, 2006;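 active means activation above a cutoff set at the mean activation of all tested compounds plus 3 SD, cut at about 54% in these data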;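 further: forskolin at 4 µM as EC80 and the EC20 agonist is SEW2871; 100% = SEW2871 at its EC100 plus forskolin at EC80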
S1P3 agonist: human S1P3 receptor agonists, primary screen, cell-based, primary and confirmation, NFAT-BLA reporter | hit rate 0.1% among 60,000 | S1P3 NFAT-BLA reporter cells, agonism, FRET ratio; relative to 1 µM S1P, basal subtracted | activation, % at 4.5 µM | Sphingosine 1-phosphate receptor 3 (Homo sapiens), Q99500;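 active means activation above the screen-wide mean plus 3 SD, cut at about 4.5% in these data, passing the limit was not always enough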
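Assay system: CHO cells stably expressing human S1P3, Gα16 and NFAT-β-lactamase reporter. Timing: overnight plating, 4 h compound 37 °C, 2 h substrate RT. Signal: β-lactamase FRET emission ratio 460/535 nm. Measure: percent activation versus median 1 µM S1P response, basal-subtracted, per plate. Repeats: primary screen single test, confirmation screen in triplicate.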
M1 agonist: M1 muscarinic receptor agonists, primary screen, CHO-M1 cells, Fluo-4 calcium, agonist mode; Fluo-4 calcium fluorescence; stronger effect = higher value; B-score at 10 µM; hit rate 3% among 64,000; AID 626, 2007;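 active means fluorescence rise, raw or as B-score row- and column-corrected plate score, outside the 99.7% band of its plate's samples, either direction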
TNAP act DEA: human TNAP enzyme activators, primary screen, biochemical, luminescent, intermediate phosphate acceptor level; Alkaline phosphatase, tissue-nonspecific isozyme (Homo sapiens), P05186; purified TNAP, CDP-star luminescence, 100 mM DEA, 30 min; stronger effect = higher value; scale: 0 levamisole-inhibited, 1 vehicle-only enzyme; activation factor at 20 µM; 64,000 tested, under 10 active;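 active means activation factor of at least 2 at 20 µM, relative to controls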
M1 antag confirm: rat M1 muscarinic receptor antagonists, confirmation, CHO cells, Fluo-4 calcium, duplicate. shares compounds with M1 antagonist. ACh EC80 antagonism; stronger effect = lower value. calcium response (max-min fluorescence) at 10 µM. hit rate 43% among 1,700;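 active means calcium response below the same-plate mean of wells given acetylcholine alone at its 80%-effect dose, minus 3 SD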;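 further: raw fluorescence intensity difference in arbitrary instrument units and not normalized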
mGluR4 antag: human mGluR4 response to M1 antagonist hits, M1 allosteric modulator project, cell-based, antagonist mode, secondary assay 1; shares compounds with M1 antagonist; CHO-mGluR4 calcium flux, Fluo-4 fluorescence, glutamate EC80; stronger effect = lower value; fluorescence response (max-min) at 10 µM; hit rate 0.9% among 1,700;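 active means fluorescence response below the plate's average for near-maximal glutamate wells, less 3 SD of those wells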;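 further: raw unnormalized fluorescence span taken in the window right after glutamate addition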
Starred values were filed as active, the others as inactive; / = no result given.

SMILES	D1 allo mod	M1 antagonist	S1P1 ag-PAM	S1P3 agonist	M1 agonist	TNAP act DEA	M1 antag confirm	mGluR4 antag
C=CCn1c(=N)n(CC(=O)O)c2ccccc21	-0.723	1.63	2.7	-0.9	0.193	0.9	/	/
C1CCN=C(Nc2nc3c(s2)CCCC3)CC1	-1.07	-6.44*	/	/	0.859	0.9	468*	207
CCCn1c(=N)c(C(=O)NCc2ccc3c(c2)OCO3)cc2c(=O)n3cccc(C)c3nc21	0.532	-10.3*	-33.5	-0.4	2.6	0.9	54.2*	240
Cc1nnc(SCCn2c(N3CCN(Cc4ccccc4)CC3)nc3c2c(=O)[nH]c(=O)n3C)s1	1.31	-4.06*	-12.3	0.3	-1.29	1	588	246
O=C(C1CCCCC1)N(CCN1CCCC1)c1nc2ccccc2s1	-1.62	-2.34*	-7.2	0.5	-0.55	0.9	718	207
CCOc1ccccc1-n1c(SCC(=O)NC(C)CC)nnc1-c1ccoc1C (stereo not given)	-0.624	-0.000188	11.8	-0.4	0.0831	0.8	/	/
COc1ccc(NC(=O)CC2C(=O)N(c3cccc(OC)c3)C(=O)N2C2CCCCC2)cc1 (stereo not given)	-0.383	0.888	/	/	-0.0965	1.1	/	/
Cc1cc(-c2nnc(SCc3ccccn3)o2)no1	0.709	-1.77*	3.0	0.5	-0.917	1	602	241
CCOCCCn1c(=N)c(C(=O)NCc2ccc3c(c2)OCO3)cc2c(=O)n3ccccc3nc21	-0.26	-2.68*	1.6	-0.2	-0.15	0.9	438	226
Cc1ccc(CCNC(=O)Cn2cccc2)cc1	-0.755	-0.37	1.9	-2.1	0.148	0.9	/	/
Cn1c(C(=O)NCCN2CCCCCC2)cc2c(=O)n(C)c3ccccc3c21	-0.261	-3.69*	-22.1	-1.4	1.74	1	430*	209
COc1ccccc1-c1nn2c(-c3ccco3)nnc2s1	/	-0.859	-4.6	-1.5	2.68	0.9	/	/
Cc1c(Cl)ccc2c1NC(=O)[C@]21N[C@@H](CCC(N)=O)[C@H]2C(=O)N(c3ccc(F)cc3)C(=O)[C@H]21	-0.69	/	6.8	-1.1	/	1	/	/
N#Cc1c(NC(=O)c2cc(-n3cnnc3)ccc2Cl)sc2c1CCCC2	-0.458	-3.2*	36.0	-1.0	-0.512	0.9	630	229
Cc1oc2c(c1C(=O)NCc1ccccc1)CCCC2	/	-3.72*	-11.0	-0.7	0.369	0.9	643	188
CCn1c2ccccc2c2nc3cc(OC)c(OC)cc3nc21	-0.0112	-5.67*	-79.3	0.9	1.47	0.9	462	154*
CC1=C(C(=O)Nc2ccccc2C)C(c2ccc(C)o2)N2C(=O)CSC2=N1 (stereo not given)	-1.22	-0.369	-9.9	-1.0	-1.12	1	/	/
NC(CC(=O)O)c1cccc(OCc2ccccc2)c1 (stereo not given)	-0.0292	0.909	3.4	-1.0	0.707	0.9	/	/
COC(=O)c1ccccc1NC(=O)CN1CCC(n2nnc3cc(F)ccc32)CC1	/	-4.62*	-12.9	0.1	0.0976	0.9	594	232
CN1CCN(CCCNC(=O)c2cc3c(=O)n(C)c4ccccc4c3s2)CC1	-1.14	-2.77*	-55.1	-0.1	0.0502	1	434	196
CCOC(=O)c1sc(NC(=O)CN2CCCC2)c(C(=O)OCC)c1C	0.629	0.863	-5.8	-1.1	0.432	0.9	/	/
